Results: ChEMBL document CHEMBL1132231, “New generation dopaminergic agents. 6. Structure-activity relationship studies of a series of 4-(aminoethoxy)indole and 4-(aminoethoxy)indolone derivatives based on the newly discovered 3-hydroxyphenoxyethylamine D2 template” (J Med Chem, 1999)

Assays:
D(2) dopamine receptor [1] = target: T1, D(2) dopamine receptor (Rattus norvegicus, UniProt P61169); experiment: In vitro high binding affinity towards Dopamine receptor D2 by the displacement of [3H]quinpirole radioligand in rat striatal membranes; type: cell membranes, Membrane
T1 sequence (P61169 whole entry): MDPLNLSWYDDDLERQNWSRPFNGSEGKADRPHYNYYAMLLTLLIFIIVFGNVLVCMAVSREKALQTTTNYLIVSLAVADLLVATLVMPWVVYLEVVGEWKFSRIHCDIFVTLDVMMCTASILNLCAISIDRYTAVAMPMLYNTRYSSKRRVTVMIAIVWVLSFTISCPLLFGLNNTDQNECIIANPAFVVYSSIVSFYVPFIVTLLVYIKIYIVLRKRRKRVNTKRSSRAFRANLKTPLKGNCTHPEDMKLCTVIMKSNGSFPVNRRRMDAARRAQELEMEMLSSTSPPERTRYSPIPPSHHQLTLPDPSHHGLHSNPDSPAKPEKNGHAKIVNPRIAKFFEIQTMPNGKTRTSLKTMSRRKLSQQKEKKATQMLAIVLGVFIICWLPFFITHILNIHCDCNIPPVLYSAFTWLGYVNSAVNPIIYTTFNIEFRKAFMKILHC

[2] = target: T2, Adrenergic receptor alpha-1 (Rattus norvegicus, UniProt P15823+P23944+P43140); experiment: In vitro binding affinity towards Alpha-1 adrenergic receptor by the displacement of [3H]prazosin radioligand in rat cortical homogenates
T2 sequence (P15823 whole entry): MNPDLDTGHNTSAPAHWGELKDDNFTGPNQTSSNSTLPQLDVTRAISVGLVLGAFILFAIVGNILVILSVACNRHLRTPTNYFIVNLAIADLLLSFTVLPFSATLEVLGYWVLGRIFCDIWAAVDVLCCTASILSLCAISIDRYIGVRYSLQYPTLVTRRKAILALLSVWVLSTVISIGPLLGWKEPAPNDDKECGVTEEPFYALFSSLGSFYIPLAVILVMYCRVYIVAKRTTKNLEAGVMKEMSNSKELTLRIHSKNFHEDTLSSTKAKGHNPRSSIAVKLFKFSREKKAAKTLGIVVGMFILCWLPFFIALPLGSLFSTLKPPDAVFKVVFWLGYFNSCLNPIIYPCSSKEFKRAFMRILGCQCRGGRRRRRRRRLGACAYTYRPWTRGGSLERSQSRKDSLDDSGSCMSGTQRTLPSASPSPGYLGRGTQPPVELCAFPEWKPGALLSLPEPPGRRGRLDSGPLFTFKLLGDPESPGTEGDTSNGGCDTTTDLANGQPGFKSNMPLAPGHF
T2 sequence (P23944 whole entry): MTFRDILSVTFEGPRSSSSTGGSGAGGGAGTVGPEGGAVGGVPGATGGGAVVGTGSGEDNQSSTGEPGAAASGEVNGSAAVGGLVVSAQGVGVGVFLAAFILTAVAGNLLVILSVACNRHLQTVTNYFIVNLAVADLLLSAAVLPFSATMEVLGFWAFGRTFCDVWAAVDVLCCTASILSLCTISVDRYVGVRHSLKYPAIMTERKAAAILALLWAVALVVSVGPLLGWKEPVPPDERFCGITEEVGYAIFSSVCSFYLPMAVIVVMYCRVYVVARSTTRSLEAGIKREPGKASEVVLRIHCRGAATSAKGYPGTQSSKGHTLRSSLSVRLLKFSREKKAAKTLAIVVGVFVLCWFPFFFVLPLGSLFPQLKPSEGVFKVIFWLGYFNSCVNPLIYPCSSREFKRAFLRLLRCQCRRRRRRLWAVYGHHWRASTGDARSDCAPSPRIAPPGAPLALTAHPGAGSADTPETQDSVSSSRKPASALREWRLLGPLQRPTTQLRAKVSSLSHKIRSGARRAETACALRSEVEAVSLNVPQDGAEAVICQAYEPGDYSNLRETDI
T2 sequence (P43140 whole entry): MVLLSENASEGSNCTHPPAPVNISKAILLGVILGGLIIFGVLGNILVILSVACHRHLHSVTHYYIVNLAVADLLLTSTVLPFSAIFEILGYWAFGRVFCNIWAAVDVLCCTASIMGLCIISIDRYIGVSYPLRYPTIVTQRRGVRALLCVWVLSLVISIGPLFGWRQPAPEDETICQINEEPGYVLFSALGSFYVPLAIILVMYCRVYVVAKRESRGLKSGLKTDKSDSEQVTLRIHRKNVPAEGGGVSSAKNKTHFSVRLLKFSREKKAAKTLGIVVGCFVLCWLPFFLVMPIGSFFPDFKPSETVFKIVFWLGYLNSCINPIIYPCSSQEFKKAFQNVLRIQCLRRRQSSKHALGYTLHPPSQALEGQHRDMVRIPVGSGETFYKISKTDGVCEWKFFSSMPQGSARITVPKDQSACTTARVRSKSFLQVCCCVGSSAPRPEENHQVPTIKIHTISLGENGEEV

D(2) dopamine receptor [3] = target: T1, D(2) dopamine receptor; experiment: In vitro low binding affinity towards Dopamine receptor D2 by the displacement of [3H]spiperone radioligand in rat striatal membranes; type: cell membranes, Membrane
[4] = target: T3, 5-hydroxytryptamine receptor 1A (Rattus norvegicus, UniProt P19327); experiment: In vitro binding affinity towards 5-hydroxytryptamine 1A receptor by the displacement of [3H]8-OH-DPAT radioligand in rat hippocampal homogenates; type: tissue-based, Hippocampus
T3 sequence (P19327 whole entry): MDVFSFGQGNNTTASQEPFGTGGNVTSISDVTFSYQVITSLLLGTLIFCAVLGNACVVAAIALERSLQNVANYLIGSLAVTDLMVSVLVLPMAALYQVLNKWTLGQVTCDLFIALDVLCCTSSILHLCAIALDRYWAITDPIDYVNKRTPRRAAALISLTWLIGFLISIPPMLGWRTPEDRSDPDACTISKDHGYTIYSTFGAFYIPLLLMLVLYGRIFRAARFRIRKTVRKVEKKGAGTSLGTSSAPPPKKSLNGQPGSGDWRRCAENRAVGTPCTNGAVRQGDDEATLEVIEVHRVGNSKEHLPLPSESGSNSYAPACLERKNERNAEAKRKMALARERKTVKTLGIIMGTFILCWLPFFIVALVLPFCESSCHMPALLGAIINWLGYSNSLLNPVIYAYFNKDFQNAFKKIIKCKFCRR

[5] = target: D(2) dopamine receptor (Rattus norvegicus) (UniProt P61169); experiment: Ratio of Dopamine D2 receptor (low)and Dopamine D2 receptor (high)
Sequence of D(2) dopamine receptor (Rattus norvegicus) (P61169 whole entry): as the sequence (P61169 whole entry) above
Method in brief: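 Ratio Ki(low)/Ki(high). Ki(low) comes from displacement of 1 nM [3H]spiperone in striatal membranes with 1 mM GppNHp and NaCl, 37 °C for 5 min. […] Both Ki values derived by Cheng-Prusoff from nine concentrations in triplicate; the ratio serves as an estimate of intrinsic activity.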

[6] = target: T2, Adrenergic receptor alpha-1; experiment: In vitro binding affinity towards alpha-1 adrenergic receptor by the displacement of [3H]prazosin radioligand in rat cortical homogenates
Method in brief: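 Rat cortical homogenates labelled with [3H]prazosin (0.2 nM), incubated 30 min at 25 °C. Stopped with cold 50 mM Tris pH 7.4, then rapid filtration. Triplicate, at least eight concentrations. Nonlinear regression gave IC50, converted to apparent Ki by Cheng-Prusoff. Means of at least two experiments ± SEM; values without SEM are single determinations.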

SMILES	Ki (D(2) dopamine receptor [1])	Ki [2]	Ki (D(2) dopamine receptor [3])	Ki [4]	Ratio [5]	Ki [6]
O=C1Cc2c(OCCN3Cc4ccccc4C3)ccc(Cl)c2N1	0.44 nM	85 nM	2.85 nM	41 nM	–	–
O=C1Cc2c(OCCN3CCc4ccccc4C3)ccc(Cl)c2N1	0.55 nM	–	4.27 nM	17 nM	8	143 nM
O=C1Cc2c(OCCNCc3ccc4ccccc4c3)ccc(F)c2N1	0.63 nM	–	9 nM	121 nM	14	154 nM
Clc1ccc(CNCCOc2ccc(Cl)c3[nH]cc(Cl)c23)cc1	77.1 nM	–	29.8 nM	–	0.4	458 nM
O=C1Cc2c(cccc2OCCNCc2ccccc2)N1	0.21 nM	1448 nM	11.4 nM	306 nM	–	–
O=C1Cc2c(OCCNCc3ccc(-c4ccccc4)cc3)ccc(Cl)c2N1	17.4 nM	–	46.7 nM	38 nM	3	268 nM
O=C1Cc2c(OCCNCc3ccccc3)ccc(Cl)c2N1	0.41 nM	–	2.8 nM	2660 nM	7	350 nM
O=C1Cc2c(ccc3c2O[C@@H](CNCc2ccccc2)CC3)N1	0.14 nM	–	5.9 nM	8.5 nM	42	165 nM
Oc1cccc(OCCNCc2ccccc2)c1	–	–	115 nM	1780 nM	32	5291 nM
O=C(c1c[nH]c2c(Cl)ccc(OCCNCc3ccccc3)c12)C(F)(F)F	–	–	–	51 nM	–	97.5 nM
CN(CCCC(=O)c1ccc(F)cc1)CCOc1cccc2c1CC(=O)N2	3.1 nM	–	24.1 nM	253 nM	8	9.5 nM
c1ccc(CNC[C@H]2CCc3ccc4[nH]ccc4c3O2)cc1	1.9 nM	24 nM	35.9 nM	0.4 nM	–	–
O=C1Cc2c(OCCNCc3cccs3)ccc(F)c2N1	0.66 nM	32 nM	21.8 nM	39 nM	–	–
CCCCNCCOc1ccc(Cl)c2c1CC(=O)N2	0.84 nM	–	14.6 nM	–	17	11 nM
O=C1Cc2c(OCCNCc3ccc(F)cc3)ccc(Cl)c2N1	1.3 nM	–	13.8 nM	6560 nM	11	431 nM
O=C1Cc2c(OCCNCc3ccccc3)ccc(F)c2N1	0.63 nM	52 nM	5.3 nM	535 nM	–	–
O=C1Cc2c(OCCNCc3cccs3)ccc(Cl)c2N1	–	5 nM	–	59 nM	–	–
Clc1ccc(OCCNCc2ccccc2)c2c(Cl)c[nH]c12	7 nM	–	19.9 nM	219 nM	3	66 nM
Fc1ccc(CNCCOc2ccc(Cl)c3[nH]cc(Cl)c23)cc1	50 nM	–	59.5 nM	685 nM	1	229 nM
O=C1Cc2c(OCCNCc3ccc(-c4ccccc4)cc3)ccc(F)c2N1	4.8 nM	220 nM	27.4 nM	340 nM	–	–

SMILES	Ki (D(2) dopamine receptor [1])	Ki [2]	Ki (D(2) dopamine receptor [3])	Ki [4]	Ratio [5]	Ki [6]
O=C1Cc2c(OCCNCc3cccc(-c4ccccc4)c3)ccc(F)c2N1	–	2899 nM	–	625 nM	–	–
O=C1Cc2c(cccc2OCCNCCCCc2ccccc2)N1	0.23 nM	–	2.06 nM	1.9 nM	9	13 nM
Cc1ccc(CNCCOc2ccc(Cl)c3c2CC(=O)N3)cc1	0.64 nM	–	5.5 nM	1170 nM	9	334 nM
Clc1ccc(OCCNCc2ccccc2)c2cc[nH]c12	7.4 nM	–	14.4 nM	193 nM	2	138.5 nM
Oc1ccc2c(c1)O[C@@H](CNCc1ccccc1)CN2	6.7 nM	–	130 nM	–	–	–
NCCOc1cccc2c1CC(=O)N2	6.93 nM	11081 nM	268 nM	664 nM	–	–
O=C1Cc2c(OCCNCCCc3c[nH]c4ccccc34)ccc(F)c2N1	0.15 nM	–	3.03 nM	12 nM	20	26 nM
O=C1Cc2c(OCCNCc3ccsc3)ccc(F)c2N1	0.84 nM	39 nM	17.8 nM	24 nM	–	–
CN(CCOc1cccc2c1CC(=O)N2)Cc1ccccc1	0.76 nM	4829 nM	49.6 nM	6260 nM	–	–
O=C1Cc2c(OCCNCC3CCCCC3)ccc(F)c2N1	0.65 nM	380 nM	5.6 nM	17 nM	–	–
O=C1Cc2c(OCCNCc3ccsc3)ccc(Cl)c2N1	0.24 nM	14 nM	3.32 nM	83 nM	–	–
NCCOc1ccc(F)c2c1CC(=O)N2	12.1 nM	–	916 nM	25 nM	76	25 nM
CNCCOc1cccc2c1CC(=O)N2	2 nM	–	147 nM	276 nM	74	1057 nM
O=C1Cc2c(OCCN3Cc4ccccc4C3)ccc(F)c2N1	2.08 nM	–	16 nM	13 nM	7	268 nM
c1ccc(CCCCNCCOc2cccc3[nH]ccc23)cc1	5.3 nM	–	14.4 nM	0.4 nM	3	11.5 nM
O=C1Cc2c(OCCNCc3ccc(Cl)cc3)ccc(Cl)c2N1	1.4 nM	134 nM	4.1 nM	1890 nM	–	–
Clc1ccc(OCCNCc2cccs2)c2c(Cl)c[nH]c12	12.3 nM	–	38.4 nM	–	3	–
O=C1Cc2c(OCCN3CCc4ccccc4C3)ccc(F)c2N1	0.86 nM	128 nM	5.02 nM	25 nM	–	–
CN(CCOc1ccc(Cl)c2c1CC(=O)N2)Cc1ccccc1	2.6 nM	–	23.4 nM	8 nM	9	41 nM
